In ChEMBL document CHEMBL5104224, “Alkyltriphenylphosphonium turns naphthoquinoneimidazoles into potent membrane depolarizers against mycobacteria” (RSC Med Chem, 2022):
Activity calls are given as the source filed them. The calls are words filed in the database; no cut-off is given here.

Assays:
[1] = tested on: Mycobacterium tuberculosis variant bovis; assay: Bactericidal activity against Mycobacterium bovis BCG ATCC 35734 assessed as reduction on colony forming unit at 5 uM measured after 8 days by time killing assay; type: functional, organism-based; settings: time 8.0 day
[2] = tested on: Mycobacterium tuberculosis variant bovis; assay: Bactericidal activity against Mycobacterium bovis BCG ATCC 35734 assessed as reduction on colony forming unit at 15 uM measured upto 14 days by time killing assay; type: functional, organism-based; settings: time <= 14.0 day
[3] = tested on: Mycobacterium tuberculosis variant bovis; assay: Antimycobacterial activity against Mycobacterium bovis BCG ATCC 35734 assessed as inhibition of bacterial growth by two-fold serial broth dilution method; type: functional
Summary of the method: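 BCG grown at 37°C in 7H9 broth with 0.05% Tween-80, 0.5% glycerol and 10% ADC. Broth dilution method. MIC50/MIC90 are the concentrations giving 50%/90% growth inhibition versus untreated drug-free controls.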

[4] = tested on: Mycobacterium tuberculosis variant bovis; assay: Induction of oxidative stress Mycobacterium bovis BCG ATCC 35734 expressing pfurA-RFP assessed as activation of pfurA at 0.5 to 2 times MIC90 measured after 24 hrs by fluorescence assay; type: functional, organism-based
Summary of the method: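 BCG carrying an integrated pfurA-mCherry reporter (kanamycin-selected). […] Red fluorescence (Ex 587/Em 630 nm) normalized to OD600. INH negative control.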

[5] = tested on: Mycobacterium tuberculosis variant bovis; assay: Antimycobacterial activity against Mycobacterium bovis BCG ATCC 35734 assessed as increase in ROS level at 0.175 to 0.64 uM incubated for 2 hrs by CellROX green reagent fluorescence assay; type: functional, organism-based; settings: dose 0.175-0.64 µM, DDE = dose-dependent effect
Summary of the method: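 CellROX Green then added to 10 μM final, followed by 30 min at 37°C in the dark. Readout is green fluorescence (Ex 485/Em 520 nm) normalized to OD600. Naphthoquinone positive control, INH negative control.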

SMILES | Activity [4] | Activity [5] | also measured
Cc1nc2c(n1CCCCCCCCC[P+](c1ccccc1)(c1ccccc1)c1ccccc1)C(=O)c1ccccc1C2=O | – | – | Activity [1]: Active
NNC(=O)c1ccncc1 | – | – | Activity [2]: Active
Cc1nc2c(n1CCCCCCCCCCC[P+](c1ccccc1)(c1ccccc1)c1ccccc1)C(=O)c1ccccc1C2=O | – | – | MIC90 [3]: 0.8 µM
CCCCCCCCn1c2c([n+](CCCC)c1C)C(=O)c1ccccc1C2=O.[Br-] | Active | Dde | –
CCCCn1c2c([n+](C3CCC4(CCCCC4)CC3)c1C)C(=O)c1ccccc1C2=O.[Br-] | Active | Dde | –
